Active and inactive are the calls of the source. The calls are words filed in the database; no cut-off is given here. Some results are limits rather than exact numbers.

One data set concerns U-87 MG. Kind of data set: Growth inhibition of human U87MG cells after 72 hrs by sulforhodamine B assay. It counts as functional, U-87MG ATCC.
The next data set relates to PC-3. The data set can be described thus: Growth inhibition of human PC3 cells after 72 hrs by sulforhodamine B assay. It counts as functional. In general terms: The SRB assay estimates cell density from bound dye.
The target in data set [1] is T1, Serine/threonine-protein kinase mTOR (Homo sapiens, UniProt P42345). Kind of data set: Inhibition of recombinant human N-terminal FLAG-tagged mTOR (1362 to end amino acids) using ULight-4E-BP1 as substrate incubated for 1 hr by LANCE Ultra assay.
The target of data set [2] is Phosphatidylinositol 4,5-bisphosphate 3-kinase catalytic subunit alpha isoform (Homo sapiens, UniProt P42336). The data set can be described thus: Inhibition of recombinant human PI3Kalpha using PIP2 as substrate incubated for 1 hr by kinase-glo luminescent assay.
Data set [3] addresses T1, Serine/threonine-protein kinase mTOR. The data set can be described thus: Inhibition of mTOR in human U87MG cells assessed as suppression of phosphorylation of S6 ribosomal at 25 nM after 3 hrs by Western blot analysis. Particulars: U87.
Data set [4] deals with U87. The data set can be described thus: Inhibition of PI3K in human U87MG cells assessed as suppression of phosphorylation of AKT at Ser473 residue at 25 nM after 3 hrs by Western blot analysis. It counts as cell-based. The procedure, abridged:
(§1)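 U87MG cells seeded at 1×10^6 per well, incubated overnight at 37 °C, 5% CO₂, then treated at various concentrations for 3 h at 37 °C. Western blot for phospho-Akt (Ser473, Thr308), phospho-S6 (Ser235/236) and phospho-4E-BP1 (Thr37/46), with GAPDH as internal control. Bands quantified as mean ± SD, n = 3 biological replicates, versus untreated cells.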
For orientation: A western blot detects proteins with antibodies after separation by electrophoresis.

Data set [5] deals with T1, Serine/threonine-protein kinase mTOR. Kind of data set: Inhibition of mTOR in human U87MG cells assessed as suppression of phosphorylation of S6 ribosomal at Ser235/236 residues at 25 nM after 3 hrs by Western blot analysis. It is filed as cell-based. The settings on record: U87. An outline of the steps: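 U87MG cells were seeded at 1×10^6 per well and held overnight at 37 °C, 5% CO2. They were then exposed to a range of inhibitor concentrations for 3 h at 37 °C. Phospho-Akt (Ser473, Thr308), phospho-S6 (Ser235/236) and phospho-4E-BP1 (Thr37/46) were measured by Western blot with GAPDH as loading control. Bands were quantified as mean ± SD of 3 biological replicates against untreated cells.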

Data set [6] has as its system U87. The data set can be described thus: Inhibition of PI3K in human U87MG cells assessed as suppression of phosphorylation of AKT at Thr308 residue at 25 nM after 3 hrs by Western blot analysis. It is filed as cell-based. An outline of the steps:
as §1

Data set [7] is described as follows: MRT(0 to t) in Sprague-Dawley rat at 5 mg/kg, po. It is filed as ADME, organism-based. Particulars: in vivo. An outline of the steps:
(§2)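 Male Sprague-Dawley rats (n = 3) received a single 5 mg/kg oral gavage dose formulated as a suspension in 0.5% methylcellulose. Plasma concentration-time curves were recorded and mean PK parameters derived.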

Data set [8] is described as follows: MRT(0 to infinity) in Sprague-Dawley rat at 5 mg/kg, po. It counts as ADME, organism-based. The settings on record: in vivo. The procedure, abridged:
as §2

Phosphatidylinositol 4,5-bisphosphate 3-kinase catalytic subunit alpha isoform, sequence (P42336 whole entry, canonical isoform): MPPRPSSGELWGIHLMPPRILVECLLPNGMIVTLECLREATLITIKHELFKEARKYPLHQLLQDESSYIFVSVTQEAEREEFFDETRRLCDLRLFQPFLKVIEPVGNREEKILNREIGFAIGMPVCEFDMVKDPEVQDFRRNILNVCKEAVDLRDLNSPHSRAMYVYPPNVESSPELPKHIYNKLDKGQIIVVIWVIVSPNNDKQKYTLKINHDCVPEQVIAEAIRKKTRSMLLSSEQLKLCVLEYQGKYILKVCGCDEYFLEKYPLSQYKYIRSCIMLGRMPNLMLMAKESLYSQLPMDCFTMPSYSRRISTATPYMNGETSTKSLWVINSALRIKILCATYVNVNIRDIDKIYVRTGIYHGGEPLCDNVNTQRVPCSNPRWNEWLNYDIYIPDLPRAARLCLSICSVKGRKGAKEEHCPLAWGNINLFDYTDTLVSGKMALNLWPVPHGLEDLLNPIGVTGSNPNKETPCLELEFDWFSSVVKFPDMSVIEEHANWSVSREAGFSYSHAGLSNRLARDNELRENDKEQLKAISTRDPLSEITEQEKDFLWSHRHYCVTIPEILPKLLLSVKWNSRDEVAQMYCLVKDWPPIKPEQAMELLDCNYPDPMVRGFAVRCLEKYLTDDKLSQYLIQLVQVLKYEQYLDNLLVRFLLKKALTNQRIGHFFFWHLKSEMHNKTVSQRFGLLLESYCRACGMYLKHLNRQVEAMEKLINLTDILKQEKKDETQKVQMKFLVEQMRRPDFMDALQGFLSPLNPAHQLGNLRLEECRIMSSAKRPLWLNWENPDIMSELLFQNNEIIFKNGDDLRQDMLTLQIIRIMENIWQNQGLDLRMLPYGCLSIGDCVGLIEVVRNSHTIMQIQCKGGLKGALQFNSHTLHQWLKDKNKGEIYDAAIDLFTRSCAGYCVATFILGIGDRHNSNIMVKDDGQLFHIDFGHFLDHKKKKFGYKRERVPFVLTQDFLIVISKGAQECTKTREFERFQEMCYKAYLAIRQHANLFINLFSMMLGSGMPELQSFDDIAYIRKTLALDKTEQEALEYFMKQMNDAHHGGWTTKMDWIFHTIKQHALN

Regarding `COc1ncc(-c2ccc3nccc(/C(C)=C\C(=O)N4CCOCC4)c3c2)cc1NS(=O)(=O)c1ccc(F)cc1F`, the 50% growth inhibitory concentration (GI50) (as a rule, the concentration at which growth is held to half of that of the control) was more than 10000 nM in the data set on U-87 MG and 8020 nM in the data set with PC-3. In addition, the results for the IC50 in [1] and in data set [2] were 141 nM and 23 nM, respectively.
The like results for `COc1ncc(-c2ccc3nccc(/C(C)=C/C(=O)N(C)CCO)c3c2)cc1NS(=O)(=O)c1ccc(F)cc1F` were, in that order, 380 nM, 290 nM, 1.7 nM and 1.5 nM.
With `COc1ncc(-c2ccc3nccc(/C(C)=C/C(=O)N4CCCC4)c3c2)cc1NS(=O)(=O)c1ccc(F)cc1F`, the results for the GI50 with U-87 MG and in the data set with PC-3 were 390 nM and 1160 nM, respectively. The IC50 – broadly, the concentration at which inhibition is half-maximal – in data set [1] worked out at 2.1 nM; in [2], 1.2 nM.
Turning to `COc1ncc(-c2ccc3nccc(-c4ccnnc4)c3c2)cc1NS(=O)(=O)c1ccc(F)cc1F` [OMIPALISIB], the inhibition result (in data set [3]; with U87 [4]; in [5]; with U87 [6]) was “Active” in each case. Moreover, the GI50 with U-87 MG is 220 nM; in the data set on PC-3 it was 250 nM.
For `COc1ncc(-c2ccc3nccc(/C(C)=C/C(=O)N4CCOCC4)c3c2)cc1NS(=O)(=O)c1ccc(F)cc1F`, the results for the GI50 in the data set with U-87 MG and in the data set on PC-3 were 610 nM and 1670 nM, respectively. Further, the half-inhibitory concentration (IC50) in data set [1] worked out at 3.3 nM; in [2] it was 1.1 nM.
As for `COc1ncc(-c2ccc3nccc(/C=C/C(=O)N4CCN(C)CC4)c3c2)cc1NS(=O)(=O)c1ccc(F)cc1F`, the mean residence time (MRT last) (in general, a mean duration of stay, worked out from the concentration-time curve) in data set [7] was 1.89 h. In addition, the GI50 in the data set on U-87 MG came out at 220 nM; in the data set on PC-3, 450 nM. Besides, the MRT inf (commonly the average time that molecules of a dose stay in the body) in data set [8] is 2.59 h. Also, the IC50 came to 3.2 nM in [1] and 1.04 nM in data set [2].
For `COc1ncc(-c2ccc3nccc(/C(C)=C/C(=O)N4CCC(O)CC4)c3c2)cc1NS(=O)(=O)c1ccc(F)cc1F`, the figures for the 50% growth inhibitory concentration (GI50) with U-87 MG and with PC-3 were 600 nM and 1080 nM, respectively. Moreover, the IC50 in [1] was found to be 6.1 nM; in data set [2], 1.4 nM.

The values above are taken from ChEMBL document CHEMBL4732196, “Structural optimization towards promising β-methyl-4-acrylamido quinoline derivatives as PI3K/mTOR dual inhibitors for anti-cancer therapy: The in vitro and in vivo biological evaluation” (Eur J Med Chem, 2021).
